Reference: ChEMBL document CHEMBL3352416, “Discovery of carbohybrid-based 2-aminopyrimidine analogues as a new class of rapid-acting antimalarial agents using image-based cytological profiling assay” (J Med Chem, 2014)
Calls of active or inactive are those of the source. The rule behind the calls is not given here.

Columns and labels:
[1] = tested on: Plasmodium falciparum; test: Antimalarial activity against tightly synchronized Plasmodium falciparum HB3 assessed as parasite stage accumulation index at schizonts stages at 10 uM treated at 6 hrs post-invasion for continuous duration of 36 hrs by automated image mining based cytological profiling assay; type: functional
Method in brief: (§1)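 Tightly synchronized cultures exposed to 10 µM final from 6 hpi (early ring), 18 hpi (late ring) or 30 hpi (mid-trophozoite) for a continuous 36 h. Erythrocytes stained with WGA-AlexaFluor 488, parasite nuclei with DAPI, functional mitochondria with Mitotracker Red CMXRos. Stages (early rings, late rings, trophozoites, schizonts) classified by nuclear spot number and size. Viable parasitaemia and stage accumulation index obtained by automated image analysis.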

[2] = tested on: Plasmodium falciparum; test: Antimalarial activity against tightly synchronized Plasmodium falciparum HB3 assessed as parasite stage accumulation index at schizonts stages at 10 uM treated at 30 hrs post-invasion for continuous duration of 36 hrs by automated image mining based cytological profiling assay; type: functional
[3] = tested on: Plasmodium falciparum; test: Antimalarial activity against tightly synchronized Plasmodium falciparum W2 assessed as parasite stage accumulation index at early ring stages at 10 uM treated at 6 hrs post-invasion for continuous duration of 36 hrs by automated image mining based cytological profiling assay; type: functional; method in brief: as §1
[4] = tested on: Plasmodium falciparum; test: Antimalarial activity against tightly synchronized Plasmodium falciparum HB3 assessed as parasite stage accumulation index at trophozoites stages at 10 uM treated at 18 hrs post-invasion for continuous duration of 36 hrs by automated image mining based cytological profiling assay; type: functional; method in brief: as §1
[5] = tested on: Plasmodium falciparum; test: Antimalarial activity against tightly synchronized Plasmodium falciparum W2 assessed as parasite stage accumulation index at trophozoites stages at 10 uM treated at 30 hrs post-invasion for continuous duration of 36 hrs by automated image mining based cytological profiling assay; type: functional; method in brief: as §1
[6] = tested on: Plasmodium falciparum; test: Antimalarial activity against tightly synchronized Plasmodium falciparum K1 assessed as parasite stage accumulation index at late ring stages at 10 uM treated at 6 hrs post-invasion for continuous duration of 36 hrs by automated image mining based cytological profiling assay; type: functional
[7] = tested on: Plasmodium falciparum; test: Antimalarial activity against Plasmodium falciparum W2 assessed as increase in schizonts parasite stage accumulation index at 10 uM treated at 42 hrs post-invasion for 24 hrs by automated image mining based cytological profiling assay; type: functional, organism-based
Method in brief: (§2)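 Tightly synchronized cultures exposed from the 42 hpi mid-schizont point for 24 h to 10 µM final. Host cells stained with wheat germ agglutinin-AlexaFluor 488, parasite nuclei with DAPI and live-parasite mitochondria with Mitotracker Red CMXRos. Infected and viable parasitaemia and stage proportions quantified by automated image mining. Stage accumulation indices and parasitaemia reduction index derived.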

[8] = tested on: Plasmodium falciparum; test: Antimalarial activity against tightly synchronized Plasmodium falciparum HB3 assessed as parasite stage accumulation index at schizonts stages at 10 uM treated at 18 hrs post-invasion for continuous duration of 36 hrs by automated image mining based cytological profiling assay; type: functional; method in brief: as §1
[9] = tested on: Plasmodium falciparum; test: Antimalarial activity against tightly synchronized Plasmodium falciparum K1 assessed as parasite stage accumulation index at schizonts stages at 10 uM treated at 6 hrs post-invasion for continuous duration of 36 hrs by automated image mining based cytological profiling assay; type: functional; method in brief: as §1
[10] = tested on: Plasmodium falciparum; test: Antimalarial activity against Plasmodium falciparum HB3 assessed as reduction in parasite stage accumulation index at 10 uM treated at 42 hrs post-invasion for 24 hrs by automated image mining based cytological profiling assay; type: functional; method in brief: as §2
[11] = tested on: Plasmodium falciparum; test: Antimalarial activity against tightly synchronized Plasmodium falciparum W2 assessed as parasite stage accumulation index at trophozoites stages at 10 uM treated at 6 hrs post-invasion for continuous duration of 36 hrs by automated image mining based cytological profiling assay; type: functional
[12] = tested on: Plasmodium falciparum; test: Antimalarial activity against tightly synchronized Plasmodium falciparum K1 assessed as parasite stage accumulation index at trophozoites stages at 10 uM treated at 18 hrs post-invasion for continuous duration of 36 hrs by automated image mining based cytological profiling assay; type: functional; method in brief: as §1
[13] = tested on: Plasmodium falciparum; test: Antimalarial activity against tightly synchronized Plasmodium falciparum W2 assessed as parasite stage accumulation index at late ring stages at 10 uM treated at 6 hrs post-invasion for continuous duration of 36 hrs by automated image mining based cytological profiling assay; type: functional
[14] = tested on: Plasmodium falciparum; test: Antimalarial activity against Plasmodium falciparum W2 assessed as reduction in culture parasitaemia level at 10 uM treated at 42 hrs post-invasion for 24 hrs by automated image mining based cytological profiling assay; type: functional, organism-based; method in brief: as §2
[15] = tested on: Plasmodium falciparum; test: Antimalarial activity against tightly synchronized Plasmodium falciparum W2 assessed as parasite stage accumulation index at trophozoites stages at 10 uM treated at 18 hrs post-invasion for continuous duration of 36 hrs by automated image mining based cytological profiling assay; type: functional
[16] = tested on: Plasmodium falciparum; test: Antimalarial activity against tightly synchronized Plasmodium falciparum HB3 assessed as parasite stage accumulation index at late ring stages at 10 uM treated at 18 hrs post-invasion for continuous duration of 36 hrs by automated image mining based cytological profiling assay; type: functional; method in brief: as §1
[17] = tested on: Plasmodium falciparum; test: Antimalarial activity against tightly synchronized Plasmodium falciparum K1 assessed as parasite stage accumulation index at trophozoites stages at 10 uM treated at 6 hrs post-invasion for continuous duration of 36 hrs by automated image mining based cytological profiling assay; type: functional
[18] = tested on: Plasmodium falciparum; test: Antimalarial activity against Plasmodium falciparum K1 assessed as reduction in parasite stage accumulation index at 10 uM treated at 42 hrs post-invasion for 24 hrs by automated image mining based cytological profiling assay; type: functional, organism-based; method in brief: as §2
[19] = tested on: Plasmodium falciparum; test: Antimalarial activity against tightly synchronized Plasmodium falciparum HB3 assessed as parasite stage accumulation index at late ring stages at 10 uM treated at 6 hrs post-invasion for continuous duration of 36 hrs by automated image mining based cytological profiling assay; type: functional; method in brief: as §1
[20] = tested on: Plasmodium falciparum; test: Antimalarial activity against Plasmodium falciparum W2 assessed as reduction in parasite stage accumulation index at 10 uM treated at 42 hrs post-invasion for 24 hrs by automated image mining based cytological profiling assay; type: functional, organism-based; method in brief: as §2
[21] = tested on: Plasmodium falciparum; test: Antimalarial activity against tightly synchronized Plasmodium falciparum HB3 assessed as parasite stage accumulation index at trophozoites stages at 10 uM treated at 30 hrs post-invasion for continuous duration of 36 hrs by automated image mining based cytological profiling assay; type: functional
[22] = tested on: Plasmodium falciparum; test: Antimalarial activity against Plasmodium falciparum HB3 assessed as reduction in culture parasitaemia level at 10 uM treated at 42 hrs post-invasion for 24 hrs by automated image mining based cytological profiling assay; type: functional; method in brief: as §2
[23] = tested on: Plasmodium falciparum; test: Antimalarial activity against tightly synchronized Plasmodium falciparum K1 assessed as parasite stage accumulation index at schizonts stages at 10 uM treated at 30 hrs post-invasion for continuous duration of 36 hrs by automated image mining based cytological profiling assay; type: functional; method in brief: as §1
[24] = tested on: Plasmodium falciparum; test: Antimalarial activity against tightly synchronized Plasmodium falciparum K1 assessed as parasite stage accumulation index at early ring stages at 10 uM treated at 6 hrs post-invasion for continuous duration of 36 hrs by automated image mining based cytological profiling assay; type: functional; method in brief: as §1
[25] = tested on: Plasmodium falciparum; test: Antimalarial activity against tightly synchronized Plasmodium falciparum HB3 assessed as parasite stage accumulation index at trophozoites stages at 10 uM treated at 6 hrs post-invasion for continuous duration of 36 hrs by automated image mining based cytological profiling assay; type: functional; method in brief: as §1
[26] = tested on: Plasmodium falciparum; test: Antimalarial activity against tightly synchronized Plasmodium falciparum W2 assessed as parasite stage accumulation index at schizonts stages at 10 uM treated at 30 hrs post-invasion for continuous duration of 36 hrs by automated image mining based cytological profiling assay; type: functional
[27] = tested on: Plasmodium falciparum; test: Antimalarial activity against tightly synchronized Plasmodium falciparum HB3 assessed as parasite stage accumulation index at early ring stages at 10 uM treated at 6 hrs post-invasion for continuous duration of 36 hrs by automated image mining based cytological profiling assay; type: functional
[28] = tested on: Plasmodium falciparum; test: Antimalarial activity against Plasmodium falciparum K1 assessed as reduction in culture parasitaemia level at 10 uM treated at 42 hrs post-invasion for 24 hrs by automated image mining based cytological profiling assay; type: functional, organism-based; method in brief: as §2
[29] = tested on: Plasmodium falciparum; test: Antimalarial activity against tightly synchronized Plasmodium falciparum K1 assessed as parasite stage accumulation index at trophozoites stages at 10 uM treated at 30 hrs post-invasion for continuous duration of 36 hrs by automated image mining based cytological profiling assay; type: functional; method in brief: as §1
[30] = tested on: Plasmodium falciparum; test: Antimalarial activity against tightly synchronized Plasmodium falciparum K1 assessed as parasite stage accumulation index at schizonts stages at 10 uM treated at 18 hrs post-invasion for continuous duration of 36 hrs by automated image mining based cytological profiling assay; type: functional; method in brief: as §1
[31] = tested on: Plasmodium falciparum; test: Antimalarial activity against tightly synchronized Plasmodium falciparum K1 assessed as parasite stage accumulation index at late ring stages at 10 uM treated at 18 hrs post-invasion for continuous duration of 36 hrs by automated image mining based cytological profiling assay; type: functional; method in brief: as §1
[32] = tested on: Plasmodium falciparum; test: Antimalarial activity against Plasmodium falciparum HB3 assessed as increase in schizonts parasite stage accumulation index at 10 uM treated at 42 hrs post-invasion for 24 hrs by automated image mining based cytological profiling assay; type: functional; method in brief: as §2
[33] = tested on: Plasmodium falciparum; test: Antimalarial activity against tightly synchronized Plasmodium falciparum W2 assessed as parasite stage accumulation index at schizonts stages at 10 uM treated at 18 hrs post-invasion for continuous duration of 36 hrs by automated image mining based cytological profiling assay; type: functional
[34] = tested on: Plasmodium falciparum; test: Antimalarial activity against tightly synchronized Plasmodium falciparum W2 assessed as parasite stage accumulation index at schizonts stages at 10 uM treated at 6 hrs post-invasion for continuous duration of 36 hrs by automated image mining based cytological profiling assay; type: functional; method in brief: as §1
[35] = tested on: Plasmodium falciparum; test: Antimalarial activity against Plasmodium falciparum K1 assessed as increase in schizonts parasite stage accumulation index at 10 uM treated at 42 hrs post-invasion for 24 hrs by automated image mining based cytological profiling assay; type: functional, organism-based; method in brief: as §2
[36] = tested on: Plasmodium falciparum; test: Antimalarial activity against tightly synchronized Plasmodium falciparum W2 assessed as parasite stage accumulation index at late ring stages at 10 uM treated at 18 hrs post-invasion for continuous duration of 36 hrs by automated image mining based cytological profiling assay; type: functional; method in brief: as §1
[37] = Cytotoxicity against human HepG2 cells after 48 hrs by resazurin based assay; type: cell-based
Method in brief: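 Cells grown in DMEM with 10% FBS and 1% antibiotic-antimycotic at 37 °C, 5% CO2. Viability read by resazurin reduction. CC50 derived; amphotericin B used as positive cytotoxicity control.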

Structure (SMILES): CC(=O)N[C@@H]1[C@@H](O)[C@H](O)[C@@H](CO)O[C@H]1O [N-ACETYLGLUCOSAMINE]
- Activity [1]: 0.29
- Activity [2]: 0.7
- Activity [3]: 1.52
- Activity [4]: 1.06
- Activity [5]: 0.34
- Activity [6]: 1.32
- inhibition [7]: inactive
- Activity [8]: 0.51
- Activity [9]: 0.66
- inhibition [10]: Active
- Activity [11]: 0.92
- Activity [12]: 1.18
- Activity [13]: 0.88
- inhibition [14]: Active
- Activity [15]: 1.12
- Activity [16]: 1
- Activity [17]: 0.8
- inhibition [18]: Active
- Activity [19]: 2.14
- inhibition [20]: Active
- Activity [21]: 0.87
- inhibition [22]: Active
- Activity [23]: 1.04
- Activity [24]: 1.33
- Activity [25]: 0.78
- Activity [26]: 1.4
- Activity [27]: 1.4
- inhibition [28]: Active
- Activity [29]: 0.96
- Activity [30]: 0.64
- Activity [31]: 0.86
- inhibition [32]: inactive
- Activity [33]: 1.08
- Activity [34]: 0.54
- inhibition [35]: inactive
- Activity [36]: 0.83

Structure (SMILES): C[C@@H]1[C@H](O)[C@@H](C)/C=C/C=C/C=C/C=C/C=C/C=C/C=C/[C@H](O[C@@H]2O[C@H](C)[C@@H](O)[C@H](N)[C@@H]2O)C[C@@H]2O[C@](O)(C[C@@H](O)C[C@@H](O)[C@H](O)CC[C@@H](O)C[C@@H](O)CC(=O)O[C@H]1C)C[C@H](O)[C@H]2C(=O)O [AMPHOTERICIN B]
- CC50 at 48 h [37]: 40 µM
